One block for each molecule: values may come before it. The source made the active and inactive calls. No cut-off for these calls is given here.
Legend:
Z-138 [1] = assay: Induction of cell cycle arrest in human Z138 cells assessed as increase in 2n cell population measured upto 5000 nM measured for 3 days by propidium iodide staining based flow cytometric analysis; assay type: functional; details: time 3.0 day
Z-138 [2] = assay: Antitumor activity against human Z138 cells xenografted in mouse assessed as reduction in tumor volume at 200 mg/kg, po qd pretreated for 21 days followed by treatment holiday for 10 days and further compound treatment for 2 weeks starting from day 32 followed by 1 week treatment holiday; assay type: functional, organism-based; details: time 52.0 day
Z-138 [3] = assay: In vivo inhibition of PRMT5 in human Z138 cells xenografted in po dosed mouse assessed as reduction in SDMA level measured for 7 days; assay type: functional, organism-based; details: dose 0.2-100 mg/kg, time 7.0 day
[4] = target: E3 ubiquitin-protein ligase Mdm2 (Homo sapiens) (UniProt Q00987); assay: In vivo inhibition of PRMT5 in human Z138 cells xenografted in mouse assessed as increase in MDM2 expression at 100 mg/kg, po BID measured for 7 days; assay type: functional, organism-based; details: Z-138, time 7.0 day
Chain of E3 ubiquitin-protein ligase Mdm2 (Homo sapiens) (Q00987 whole entry, looked up): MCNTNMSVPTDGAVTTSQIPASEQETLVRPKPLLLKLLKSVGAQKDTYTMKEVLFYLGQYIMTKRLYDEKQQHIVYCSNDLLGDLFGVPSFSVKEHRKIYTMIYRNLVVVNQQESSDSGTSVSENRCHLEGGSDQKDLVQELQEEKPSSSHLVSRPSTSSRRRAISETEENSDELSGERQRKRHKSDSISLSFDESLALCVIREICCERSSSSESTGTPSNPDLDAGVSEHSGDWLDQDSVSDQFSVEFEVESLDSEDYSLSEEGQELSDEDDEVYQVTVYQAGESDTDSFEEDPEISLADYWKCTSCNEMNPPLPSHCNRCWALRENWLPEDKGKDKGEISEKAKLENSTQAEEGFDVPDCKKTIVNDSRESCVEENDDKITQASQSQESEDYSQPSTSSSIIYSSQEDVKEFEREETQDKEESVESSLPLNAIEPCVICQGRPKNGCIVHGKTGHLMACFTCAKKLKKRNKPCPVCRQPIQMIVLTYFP

Z-138 [5] = assay: In vivo inhibition of PRMT5 in human Z138 cells xenografted in mouse assessed as increase in p21 expression at 100 mg/kg, po BID measured for 7 days; assay type: functional, organism-based; details: time 7.0 day
DOHH-2 = assay: Antiproliferative activity against human DOHH-2 cells assessed as cell growth inhibition incubated for 6 days by celltiter-glo assay; assay type: functional; details: DOHH-2, 144 h, time 6 day
[6] = Antiproliferative activity against human Ri-1 cells assessed as cell growth inhibition incubated for 6 days by celltiter-glo assay; assay type: functional; details: Ri-1, 144 h, time 6 day
Procedure, shortened: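 Cells seeded in 384-well plates at an optimized density and held 24 h. CellTiter-Glo luminescence read at Day 0 and Day 6. Four-parameter fit. gIC50 = midpoint of the growth window between DMSO and T0. Curves required ≥1.5 population doublings.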

DoTc2-4510 = assay: Antiproliferative activity against human DoTc2-4510 cells assessed as cell growth inhibition incubated for 10 days; assay type: functional; details: DoTc2-4510, 240 h, time 10 day
Procedure, shortened: (§1)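 Outsourced panel run in 384-well plates. Cells were grown in RPMI-1640/10% FBS or a special medium at 37°C, 5% CO2. Compound was added 24 h after seeding as a 10-point, 3.16-fold series in 0.1% DMSO. Medium was refreshed and cells re-dosed at 168 h, with a time-zero plate kept. At 240 h cells were fixed, nuclei stained and imaged. gIC50 is growth midway between untreated and time zero, from a 4-parameter fit.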

[7] = Antiproliferative activity against human C4-1 cells assessed as cell growth inhibition incubated for 10 days; assay type: functional; details: C4-1, 240 h, time 10 day
Procedure, shortened: (§2)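 Cells kept in RPMI-1640 with 10% FBS, 2 mM L-alanyl-L-glutamine and 1 mM Na pyruvate (or a special medium) at 37°C, 5% CO2. Compound added 24 h after seeding, 10 concentrations in 3.16-fold dilution, 0.1% DMSO final. Medium replaced and cells re-dosed at 168 h; 240 h incubation. Nuclei fixed, dye-stained and imaged. gIC50 = growth midway between untreated and time-zero cell counts, from a 4-parameter fit.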

BV-173 = assay: Antiproliferative activity against human BV-173 cells assessed as cell growth inhibition incubated for 10 days; assay type: functional; details: BV-173, 240 h, time 10 day; procedure, shortened: as §2
MEG-01 = assay: Antiproliferative activity against human MEG-01 cells assessed as cell growth inhibition incubated for 10 days; assay type: functional; details: MEG-01, 240 h, time 10 day
RKO = assay: Antiproliferative activity against human RKO cells assessed as cell growth inhibition incubated for 10 days; assay type: functional; details: 240 h, time 10 day
SW948 = assay: Antiproliferative activity against human SW948 cells assessed as cell growth inhibition incubated for 10 days; assay type: functional; details: SW948, 240 h, time 10 day
NCI-H508 = assay: Antiproliferative activity against human NCI-H508 cells assessed as cell growth inhibition incubated for 10 days; assay type: functional; details: NCI-H508, 240 h, time 10 day
SW1417 = assay: Antiproliferative activity against human SW1417 cells assessed as cell growth inhibition incubated for 10 days; assay type: functional; details: SW1417, 240 h, time 10 day
HT = assay: Antiproliferative activity against human HT cells assessed as cell growth inhibition incubated for 10 days; assay type: functional; details: 240 h, time 10 day; procedure, shortened: as §1
HEC-1-A = assay: Antiproliferative activity against human HEC-1-A cells assessed as cell growth inhibition incubated for 10 days; assay type: functional; details: 240 h, time 10 day; procedure, shortened: as §1
KLE = assay: Antiproliferative activity against human KLE cells assessed as cell growth inhibition incubated for 10 days; assay type: functional; details: 240 h, time 10 day
Procedure, shortened: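 Cells grown in RPMI-1640 with 10% FBS, 2 mM L-alanyl-L-glutamine and 1 mM Na pyruvate (or special medium) at 37°C, 5% CO2. Compound was added 24 h after seeding, with a parallel time-zero plate. Medium was replaced and the compound re-dosed at 168 h. Dosing used 10 concentrations (3.16-fold dilutions, 0.1% DMSO) over a 240 h incubation. Nuclei were stained and imaged. gIC50 is growth midway between untreated and time-zero, from a 4-parameter fit.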

U138-MG = assay: Antiproliferative activity against human U138-MG cells assessed as cell growth inhibition incubated for 10 days; assay type: functional; details: 240 h, time 10 day
G-402 = assay: Antiproliferative activity against human G-402 cells assessed as cell growth inhibition incubated for 10 days; assay type: functional; details: G-402, 240 h, time 10 day; procedure, shortened: as §1
C32 = assay: Antiproliferative activity against human C32 cells assessed as cell growth inhibition incubated for 10 days; assay type: functional; details: C32, 240 h, time 10 day; procedure, shortened: as §2
CHL-1 = assay: Antiproliferative activity against human CHL-1 cells assessed as cell growth inhibition incubated for 10 days; assay type: functional; details: CHL-1, 240 h, time 10 day; procedure, shortened: as §2
[8] = Antiproliferative activity against human SKO-007 cells assessed as cell growth inhibition incubated for 10 days; assay type: functional; details: SKO-007, 240 h, time 10 day
SK-N-FI = assay: Antiproliferative activity against human SK-N-FI cells assessed as cell growth inhibition incubated for 10 days; assay type: functional; details: 240 h, time 10 day
PANC-1 = assay: Antiproliferative activity against human PANC-1 cells assessed as cell growth inhibition incubated for 10 days; assay type: functional; details: PANC-1, 240 h, time 10 day
HT-3 = assay: Antiproliferative activity against human HT-3 cells assessed as cell growth inhibition incubated for 10 days; assay type: functional; details: HT-3, 240 h, time 10 day; procedure, shortened: as §1
[9] = Antiproliferative activity against human TE 381.T cells assessed as cell growth inhibition incubated for 10 days; assay type: functional; details: 240 h, time 10 day
SW684 = assay: Antiproliferative activity against human SW684 cells assessed as cell growth inhibition incubated for 10 days; assay type: functional; details: SW684, 240 h, time 10 day
NCI-H69 = assay: Antiproliferative activity against human NCI-H69 cells assessed as cell growth inhibition incubated for 10 days; assay type: functional; details: NCI-H69, 240 h, time 10 day
[10] = target: Protein arginine N-methyltransferase 5 (Homo sapiens) (UniProt O14744); assay: Inhibition of PRMT5 in human Z138 cells assessed as effect on hnRNP level by measuring fold change by LC-MS/MS analysis relative to control; assay type: cell-based
Chain of Protein arginine N-methyltransferase 5 (Homo sapiens) (O14744 whole entry): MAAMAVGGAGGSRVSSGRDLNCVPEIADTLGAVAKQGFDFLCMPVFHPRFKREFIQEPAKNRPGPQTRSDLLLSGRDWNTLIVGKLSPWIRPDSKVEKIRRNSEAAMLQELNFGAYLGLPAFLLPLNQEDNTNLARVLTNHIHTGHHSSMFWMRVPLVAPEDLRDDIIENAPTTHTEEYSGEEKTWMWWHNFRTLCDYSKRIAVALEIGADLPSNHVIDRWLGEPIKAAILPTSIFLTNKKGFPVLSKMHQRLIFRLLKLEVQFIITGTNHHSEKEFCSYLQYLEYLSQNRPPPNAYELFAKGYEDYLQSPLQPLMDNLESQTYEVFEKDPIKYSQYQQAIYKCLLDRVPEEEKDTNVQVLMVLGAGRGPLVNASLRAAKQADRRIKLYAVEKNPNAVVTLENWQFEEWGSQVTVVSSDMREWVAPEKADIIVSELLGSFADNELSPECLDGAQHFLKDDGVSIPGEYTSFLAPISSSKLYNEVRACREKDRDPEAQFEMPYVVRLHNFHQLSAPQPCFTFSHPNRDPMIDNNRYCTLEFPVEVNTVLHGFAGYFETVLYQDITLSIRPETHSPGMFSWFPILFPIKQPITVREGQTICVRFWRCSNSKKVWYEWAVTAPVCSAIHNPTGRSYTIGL

[11] = target: Protein arginine N-methyltransferase 5 (Homo sapiens) (UniProt O14744); assay: Inhibition of PRMT5 in human Z138 cells assessed as MDM4 splicing at 8 to 1000 nM incubated for 3 days by RT-PCR analysis; assay type: cell-based; details: dose 8-1000 nM, time 3.0 day

- inhibition [4]: Active
Compound: CC(=O)N1CCC(Nc2cc(C(=O)NC[C@H](O)CN3CCc4ccccc4C3)ncn2)CC1 [PEMRAMETOSTAT]
- Activity (Z-138 [1]): Active
- Activity (Z-138 [2]): Active
- inhibition (Z-138 [3]): Dose-Dependent Effect
- inhibition (Z-138 [5]): Active

- GI50 (SW948): 120 nM
- GI50 (NCI-H508): 307 nM
- GI50 (SW1417): 773 nM
- GI50 (SK-N-FI): 308 nM
- GI50 (PANC-1): 165 nM
- GI50 (SW684): 1170 nM
- GI50 (NCI-H69): 144 nM
- fold change (FC) [10]: -5.3
- inhibition [11]: Active
Compound: O=C(NC[C@H](O)CN1CCc2ccccc2C1)c1ccnc(NC2CCC2)c1
- GI50 (DOHH-2): 116 nM
- GI50 [6]: 68 nM
- GI50 (DoTc2-4510): 95.8 nM
- GI50 [7]: 139 nM
- GI50 (BV-173): 10.6 nM
- GI50 (MEG-01): 10 µM
- GI50 (RKO): 772 nM
- GI50 (HT): 206 nM
- GI50 (HEC-1-A): 2440 nM
- GI50 (KLE): 10 µM
- GI50 (U138-MG): 43.3 nM
- GI50 (G-402): 99.7 nM
- GI50 (C32): 14.1 nM
- GI50 (CHL-1): 247 nM
- GI50 [8]: 84.4 nM
- GI50 (HT-3): 10 µM
- GI50 [9]: 147 nM

Source: ChEMBL document CHEMBL5653630, “Activation of the p53-MDM4 regulatory axis defines the anti-tumour response to PRMT5 inhibition through its role in regulating cellular splicing” (Sci Rep, 2018)
